Shown are actives, neighbours in structure and some others; about 1.5% of the full set was active somewhere.
PREPL inh: inhibitors of human prolyl oligopeptidase-like enzyme PREPL; Q4J6C6; 320,000 compounds, 0.68% hits; recombinant PREPL, fluorescence polarization activity-based probe; inhibition, % at 5.96 µM; in the data active = inhibition above about 43%
UCH37 inh: inhibitors of human deubiquitinating enzyme UCH37. Q9Y5K5. purified proteasome/UCH37, Ub-AMC cleavage fluorescence. inhibition, % (test concentration not listed). 330,000 compounds, 0.33% hits. AID 588478;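 active = mean inhibition over replicate wells above about 20%, limit read from the data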
Target sequence (Q9Y5K5 whole entry, looked up): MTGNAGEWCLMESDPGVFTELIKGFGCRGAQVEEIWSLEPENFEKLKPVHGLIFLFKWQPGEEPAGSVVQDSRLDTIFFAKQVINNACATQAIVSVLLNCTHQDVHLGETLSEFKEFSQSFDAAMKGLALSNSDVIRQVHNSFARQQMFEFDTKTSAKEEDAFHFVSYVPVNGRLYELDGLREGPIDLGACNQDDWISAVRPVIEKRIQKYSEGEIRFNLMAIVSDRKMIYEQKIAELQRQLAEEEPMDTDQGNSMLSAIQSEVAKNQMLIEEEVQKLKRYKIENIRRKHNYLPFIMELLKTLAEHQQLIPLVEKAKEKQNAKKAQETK
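System: Proteasome-associated human UCH37 deubiquitinase; Input: 0.15 nM proteasome in added enzyme buffer; Also added: Ub-AMC substrate from 1 µM stock; Incubation: 30 min compound-proteasome preincubation then 25 min substrate reaction, room temperature; Detection: fluorescence, ex 355 nm, em 460 nm; Read-out: % inhibition of Ub-AMC cleavage fluorescence; Benchmarks: no-proteasome and no-compound wells.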
UBC13 inh: inhibitors of human UBC13 polyubiquitin chain formation | TR-FRET | P61088 | 330,000 compounds, 0.47% hits | inhibition, % at 20 µM; in the data active = inhibition above about 45%, passing the limit was not always enough
Target sequence (P61088 whole entry, looked up): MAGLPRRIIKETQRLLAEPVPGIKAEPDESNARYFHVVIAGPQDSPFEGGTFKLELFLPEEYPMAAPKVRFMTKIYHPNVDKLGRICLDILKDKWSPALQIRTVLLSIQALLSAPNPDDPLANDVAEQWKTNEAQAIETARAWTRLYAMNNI
Apaf1 inhib: human Apaf-1 inhibition | O14727 | reconstituted apoptosome caspase-3 activity, DEVD-Rh110 fluorescence | inhibition, % at 20 µM | 330,000 compounds, 0.71% hits | AID 489030; active = inhibition of at least 40% at 20 µM
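Assay system: Apoptosome proteins | Medium: pH 7.5 Hepes buffer with CHAPS, BSA, DTT | Also added: Cytochrome c and DEVD-Rh110 substrate | Times: 30 min plus 50 min, RT | Detection: Rhodamine 110 fluorescence at Ex 480/Em 540 nm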
Casp3 UBC13 ctr: counter-screen for UBC13 inhibitors: human caspase-3 inhibition; shares compounds with UBC13 inh; Recombinant caspase-3, Caspase-Glo 3/7 luminescence, 60 min; inhibition, % at 20 µM; 1,400 compounds, 4% hits; AID 488856;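 active = mean inhibition across replicates above about 26%, limit read from the data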
UBC13 confirm: human UBC13 polyubiquitin inhibition, confirmed | shares compounds with UBC13 inh | UBC13 polyubiquitination, TR-FRET, biochemical | inhibition, % at 10 µM | 1,400 compounds, 68% hits; in the data active = inhibition above about 45%
Apaf-1 inh conf: confirmation of Apaf-1 inhibitors | shares compounds with Apaf1 inhib | reconstituted apoptosome, caspase-3 DEVD-Rh110 fluorescence | inhibition, % at 20 µM | 1,800 compounds, 25% hits;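 active = mean inhibition of at least 40% at 20 µM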
Rh110 interf inh: counter-screen for Apaf-1 inhibitors: fluorescence interference | 1,800 tested, under 10 active | shares compounds with Apaf1 inhib | activation (fluorescence interference), % at 20 µM | Rh110 fluorescence interference, quenched caspase reaction;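 active = signal rise of 40% or more at 20 µM, treated as a fluorescence artifact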
Apaf1 inh interf: counter-screen for Apaf-1 inhibitors: fluorescence interference, dose response | shares compounds with Apaf1 inhib | fluorescence interference counterscreen, Apaf-1 assay format | IC50, µM | 460 tested, under 10 active | AID 588538; call rule not given here
A number is an active result; 0 = inactive; - = no result given.

SMILES	PREPL inh	UCH37 inh	UBC13 inh	Apaf1 inhib	Casp3 UBC13 ctr	UBC13 confirm	Apaf-1 inh conf	Rh110 interf inh	others
COC(=O)C1=C(C)N(Cc2ccccc2)C(=NCc2ccc(OC)cc2)N[C@H]1c1cccc(F)c1	0	0	74.2	55.6	0	65.6	0	0
OCCN1CCN(CCCN2c3ccccc3Sc3ccc(C(F)(F)F)cc32)CC1	0	0	86.9	47.6	0	92.1	0	0
CCCCNC(=S)NN=Cc1ccc(OCC(=O)Nc2c(C)cc(C)cc2C)c(OC)c1	-	0	-	-	-	-	-	-
CCCCCCn1c2c(c(=N)c3c1CCC3)CCC2	0	0	0	0	-	-	-	-
CCSc1ccc2c(c1)N(CCCN1CCN(C)CC1)c1ccccc1S2	0	0	74.9	56.8	0	64.4	0	0
OCCN1CCN(CC/C=C2/c3ccccc3Sc3ccc(C(F)(F)F)cc32)CC1	0	0	66.2	58.5	0	70.9	0	0
COc1ccc(C=NNC(=O)c2c(C)n(C)c3ccc(OC)cc23)c(OC)c1	-	0	-	-	-	-	-	-
c1ccc(Cn2nnc3ccccc32)cc1	0	0	0	0	-	-	-	-
OC(CNCC1CCCO1)Cn1c2ccc(Cl)cc2c2cc(Cl)ccc21 (stereo not drawn)	0	0	49.2	43.3	0	88.7	0	0
COC(=O)C1=C(C)N(Cc2ccccc2)C(=NCc2ccccc2)N[C@H]1c1cccc(C(F)(F)F)c1	0	-	76.5	64.7	0	82.5	0	0
CN(C)CCCN(C(=O)c1ccc(S(=O)(=O)N2CCCCC2)cc1)c1nc2cc3c(cc2s1)OCO3	0	0	54.7	41.8	0	89.6	0	0
CCN(Cc1ccccc1)S(=O)(=O)c1ccc(C(=O)N(CCCN(C)C)c2nc3cc4c(cc3s2)OCCO4)cc1	0	0	95.5	41.3	0	114.2	0	0
CN(C)CCCN(C(=O)c1ccc(S(=O)(=O)N2CCCC2)cc1)c1nc2ccc(Br)cc2s1	0	0	70.5	53.3	0	97.4	0	0
COc1ccc(C=NNC(=O)c2cc(-c3ccccc3)nc3ccccc23)c(OC)c1	-	0	-	-	-	-	-	-
CCN1CCN(Cc2ccc(NC(=O)c3cc(NC(=O)c4ccc5n[nH]nc5c4)cc(OC)c3)cc2C(F)(F)F)CC1	0	0	0	0	-	-	-	-
COc1ccc(CCNC(=O)CSc2ccc(-c3ccco3)nn2)cc1OC	0	0	0	0	-	-	-	-
CN(C)C=NN(C)c1ncccc1[N+](=O)[O-]	-	0	-	-	-	-	-	-
COc1ccc(C(CCN2CCCC(C)C2)c2c(OC)cc(OC)c3c(-c4ccccc4)cc(=O)oc23)cc1 (stereo not drawn)	0	0	58.9	54.4	0	45.2	0	0
COC(=O)C1=C(C)N(Cc2ccccc2)C(=NCCc2cccnc2)N[C@H]1c1ccc(Br)cc1	0	0	48.2	51.3	0	0	0	0
OC(c1cc(C(F)(F)F)nc2c(C(F)(F)F)cccc12)C1CCCCN1 (stereo not drawn)	0	0	68.1	48.2	0	48.9	0	0
NC(N)=N/N=C/c1ccc(OCc2ccccc2)c(OCc2ccccc2)c1	0	-	110.5	60.7	0	124.9	41.9	0	Apaf1 inh interf=0
CCN(CC)C(=O)[C@H]1CC(CC(=O)NCc2ccc(OC)c(OC)c2)C(=O)N2CCc3c([nH]c4ccccc34)[C@]12C (stereo partly drawn)	0	-	0	0	-	-	-	-
CCN1CCN(Cc2ccc(NC(=O)c3cc(NC(=O)c4cncc(-c5cccs5)c4)cc(OC)c3)cc2C(F)(F)F)CC1	0	-	102.2	67.9	0	90.7	0	0
COc1cccc(CNc2ccccn2)c1O	0	-	0	0	-	-	-	-
COC(=O)C1=C(C)N(Cc2ccccc2)C(=NCCc2ccccn2)N[C@H]1c1cccc(C(F)(F)F)c1	0	0	51.7	48.4	0	58.1	0	0
SMILES	PREPL inh	UCH37 inh	UBC13 inh	Apaf1 inhib	Casp3 UBC13 ctr	UBC13 confirm	Apaf-1 inh conf	Rh110 interf inh	others
O=C(C[n+]1ccccc1)NN=Cc1cccc(Cl)c1Cl	-	0	-	-	-	-	-	-
NC1=NC[C@H](Cc2ccccc2)N1CCc1cc(C(F)(F)F)cc(C(F)(F)F)c1	0	0	80.1	53.5	0	45.0	0	0
COc1ccc(C(CNC(=O)c2cc3c(s2)CCC(C)C3)N2CCCC2)cc1 (stereo not drawn)	0	0	59.0	60.6	0	0	0	0
CCOc1cccc2sc(N(CCCN(C)C)C(=O)c3ccc(S(=O)(=O)N4CCc5ccccc5C4)cc3)nc12	0	0	90.8	61.7	0	110.5	0	0
COC(=O)C1=C(C)N(Cc2ccccc2)C(=NCC(C)C)N[C@H]1c1cccc(C(F)(F)F)c1	0	0	72.3	58.0	0	74.5	0	0
C=CCn1c(SCC(=O)N(CC)C2CCS(=O)(=O)C2)nnc1-c1ccccc1 (stereo not drawn)	0	0	54.2	61.4	0	53.4	0	0
CCN(N=Cc1ccc(N(C)C)cc1)c1nc2ccccc2[nH]1	-	0	-	-	-	-	-	-
FC(F)(F)c1cccc(-c2ccc(C=NNc3nncc(-c4ccccc4)n3)o2)c1	-	0	-	-	-	-	-	-
CCCC=NNc1nc2ccccc2s1	-	0	-	-	-	-	-	-
CN[C@H]1CC[C@@H](c2ccc(Cl)c(Cl)c2)c2ccccc21	0	0	-	54.0	0	-	0	0
Cc1cc(C)c2sc(N(CCCN(C)C)C(=O)c3ccc(S(=O)(=O)N(C)C4CCCCC4)cc3)nc2c1	0	0	57.5	40.1	0	97.1	0	0
Clc1ccc2c(NN=Cc3ccccc3Br)ccnc2c1	-	0	-	-	-	-	-	-
CC(C)CC(=O)Nc1cccc(-c2cn3ccsc3n2)c1	0	0	0	0	-	-	-	-
CC(=NNC(=O)Cc1cccn1C)c1ccc2ccccc2c1	-	0	-	-	-	-	-	-
CN(C)CCCN(C(=O)c1ccc(C(=O)c2ccccc2)cc1)c1nc2cc3c(cc2s1)OCO3	0	0	72.1	60.3	0	106.1	0	0
COC(=O)C1=C(C)N(Cc2ccccc2)C(=NCC(C)C)N[C@H]1c1cccc(F)c1	0	0	50.7	43.8	0	0	0	0
CCN1CCN(Cc2ccc(NC(=O)c3cc(NC(=O)c4cc(-c5ccc(OC)cc5)n[nH]4)cc(OC)c3)cc2C(F)(F)F)CC1	0	0	60.9	56.3	0	0	0	0

Screens (PubChem)
